# Calls of active or inactive are those of the source. The calls are words filed in the database; no cut-off is given here.
# What was measured:
# [1] = Antitumor activity against human HCT116 cells xenografted in SCID mouse assessed as tumor growth inhibition at 15 mg/kg, ip qd for 5 days; assay type: functional; settings: HCT-116, ip, 120 h, route intraperitoneal, read-out: TGI
# How it was run: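 HCT116 xenografts were grown in mice and dosed by the intraperitoneal route once daily. Tumor volume was tracked and compared with a negative-control arm, and the result was expressed as percent tumor growth inhibition. Body weight was monitored across all arms.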
# [2] = molecular target: T1, Dual specificity protein kinase TTK (Homo sapiens, UniProt P33981); test: Inhibition of GST-fused full length human TTK compound pre-incubated for 15 mins prior ATP addition by MBP-based assay
# T1 sequence (P33981 whole entry): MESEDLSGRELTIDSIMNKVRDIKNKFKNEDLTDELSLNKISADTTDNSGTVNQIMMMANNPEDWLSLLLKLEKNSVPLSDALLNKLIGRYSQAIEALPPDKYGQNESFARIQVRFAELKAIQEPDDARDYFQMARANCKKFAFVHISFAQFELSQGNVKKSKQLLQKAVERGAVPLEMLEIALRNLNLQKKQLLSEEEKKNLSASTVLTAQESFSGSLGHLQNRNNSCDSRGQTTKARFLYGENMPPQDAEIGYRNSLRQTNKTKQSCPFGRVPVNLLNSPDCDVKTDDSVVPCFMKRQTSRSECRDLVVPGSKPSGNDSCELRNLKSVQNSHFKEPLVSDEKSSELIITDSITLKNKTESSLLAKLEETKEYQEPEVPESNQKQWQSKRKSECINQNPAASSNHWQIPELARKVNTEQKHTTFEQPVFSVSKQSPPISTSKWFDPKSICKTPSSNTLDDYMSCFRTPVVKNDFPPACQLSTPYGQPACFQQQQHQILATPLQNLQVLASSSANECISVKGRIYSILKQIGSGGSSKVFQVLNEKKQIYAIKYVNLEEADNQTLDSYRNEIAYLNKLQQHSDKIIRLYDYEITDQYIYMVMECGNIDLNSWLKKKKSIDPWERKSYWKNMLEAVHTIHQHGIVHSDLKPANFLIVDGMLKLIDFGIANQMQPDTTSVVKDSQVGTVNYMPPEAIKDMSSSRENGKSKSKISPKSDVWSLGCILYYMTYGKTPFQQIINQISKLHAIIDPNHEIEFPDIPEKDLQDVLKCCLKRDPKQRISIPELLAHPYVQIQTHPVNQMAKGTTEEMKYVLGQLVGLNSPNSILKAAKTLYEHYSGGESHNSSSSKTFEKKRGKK
# [3] = Cell cycle arrest in human HCT116 cells at 500 to 2500 nM after 2 days by flow cytometry; assay type: functional, cell-based; settings: HCT-116
# [4] = molecular target: Receptor-type tyrosine-protein kinase FLT3 (Homo sapiens) (UniProt P36888); test: Inhibition of FLT3 (unknown origin) by FRET-based homogenous assay
# Cytochrome P450 3A4 [5] = molecular target: T2, Cytochrome P450 3A4 (Homo sapiens, UniProt P08684); test: Inhibition of CYP3A4 in supersomes (unknown origin) using 7-benzyloxy-4-trifluoromethylcoumarin as substrate after 30 mins; assay type: ADME
# Cytochrome P450 1A2 = molecular target: T3, Cytochrome P450 1A2 (Homo sapiens, UniProt P05177); test: Inhibition of CYP1A2 in supersomes (unknown origin) using CEC as substrate after 30 mins; assay type: ADME
# T3 sequence (P05177 whole entry): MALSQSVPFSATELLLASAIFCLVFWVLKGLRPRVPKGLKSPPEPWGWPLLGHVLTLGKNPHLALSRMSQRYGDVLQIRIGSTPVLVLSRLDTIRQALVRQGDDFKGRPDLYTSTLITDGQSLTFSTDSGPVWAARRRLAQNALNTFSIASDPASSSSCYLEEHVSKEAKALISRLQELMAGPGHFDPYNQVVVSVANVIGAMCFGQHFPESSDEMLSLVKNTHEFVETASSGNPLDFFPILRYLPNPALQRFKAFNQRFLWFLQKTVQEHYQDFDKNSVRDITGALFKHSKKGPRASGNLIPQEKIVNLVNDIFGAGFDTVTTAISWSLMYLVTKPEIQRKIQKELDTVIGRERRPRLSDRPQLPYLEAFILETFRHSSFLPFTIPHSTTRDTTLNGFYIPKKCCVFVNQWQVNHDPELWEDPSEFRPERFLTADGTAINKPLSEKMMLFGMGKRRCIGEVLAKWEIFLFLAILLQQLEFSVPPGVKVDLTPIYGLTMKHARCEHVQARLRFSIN
# Cytochrome P450 2C19 = Cytochrome P450 2C19 (Homo sapiens, UniProt P33261); test: Inhibition of CYP2C19 in supersomes (unknown origin) using MFC as substrate after 30 mins; assay type: ADME
# [6] = Growth inhibition of human HCT116 cells after 5 days by SRB assay; assay type: functional; settings: HCT-116, 120 h
# [7] = molecular target: Serine/threonine-protein kinase Chk2 (Homo sapiens, UniProt O96017); test: Inhibition of CHK2 (unknown origin) by FRET-based homogenous assay
# Cytochrome P450 2D6 = Cytochrome P450 2D6 (Homo sapiens, UniProt P10635); test: Inhibition of CYP2D6 in supersomes (unknown origin) using AMMC as substrate after 30 mins; assay type: ADME
# Cytochrome P450 2C9 = Cytochrome P450 2C9 (Homo sapiens, UniProt P11712); test: Inhibition of CYP2C9 in supersomes (unknown origin) using MFC as substrate after 30 mins; assay type: ADME
# [8] = molecular target: T4, Serine/threonine-protein kinase PLK4 (Homo sapiens, UniProt O00444); test: Inhibition of GST-tagged human PLK4 (1-391 residues) phosphorylation by ELISA
# T4 sequence (O00444 whole entry): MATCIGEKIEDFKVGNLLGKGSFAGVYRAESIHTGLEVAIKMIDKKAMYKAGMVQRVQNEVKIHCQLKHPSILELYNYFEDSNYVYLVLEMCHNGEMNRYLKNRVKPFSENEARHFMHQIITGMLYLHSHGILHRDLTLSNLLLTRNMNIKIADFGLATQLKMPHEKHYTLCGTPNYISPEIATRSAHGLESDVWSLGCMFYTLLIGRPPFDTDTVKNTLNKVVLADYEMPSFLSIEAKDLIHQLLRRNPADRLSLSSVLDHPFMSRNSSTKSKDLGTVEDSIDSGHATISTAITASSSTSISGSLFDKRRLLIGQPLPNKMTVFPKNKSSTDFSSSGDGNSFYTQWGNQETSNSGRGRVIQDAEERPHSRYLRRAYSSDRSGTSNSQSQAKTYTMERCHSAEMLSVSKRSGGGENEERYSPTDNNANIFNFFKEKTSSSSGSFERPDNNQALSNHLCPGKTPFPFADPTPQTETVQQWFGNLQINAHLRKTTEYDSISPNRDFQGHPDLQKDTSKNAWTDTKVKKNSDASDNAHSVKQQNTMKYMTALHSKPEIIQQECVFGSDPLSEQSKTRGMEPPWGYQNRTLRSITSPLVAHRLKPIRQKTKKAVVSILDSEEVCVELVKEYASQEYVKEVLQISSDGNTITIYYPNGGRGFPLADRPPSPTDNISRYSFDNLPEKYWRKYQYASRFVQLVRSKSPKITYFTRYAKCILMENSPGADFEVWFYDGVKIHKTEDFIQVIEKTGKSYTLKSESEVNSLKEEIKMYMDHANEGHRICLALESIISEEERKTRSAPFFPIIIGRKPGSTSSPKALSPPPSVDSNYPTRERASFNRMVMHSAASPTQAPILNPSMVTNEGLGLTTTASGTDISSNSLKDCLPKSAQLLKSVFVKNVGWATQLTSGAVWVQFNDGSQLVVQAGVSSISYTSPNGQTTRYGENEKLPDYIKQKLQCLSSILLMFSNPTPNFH
# [9] = Solubility of the compound at pH 7.4; assay type: physicochemical; settings: buffer
# [10] = Permeability of the compound at pH 7.4 by PAMPA; assay type: ADME; settings: read-out: permeability
# Cytochrome P450 3A4 [11] = molecular target: T2, Cytochrome P450 3A4; test: Inhibition of CYP3A4 in supersomes (unknown origin) using Dibenzylfluorescein as substrate after 10 mins; assay type: ADME
# [12] = molecular target: T1, Dual specificity protein kinase TTK; test: Inhibition of SUMO-tagged human TTK (1-275 residues) compound pre-incubated for 15 mins prior ATP addition by MBP-based assay
# Aurora kinase B = Aurora kinase B (Homo sapiens, UniProt Q96GD4); test: Inhibition of Aurora B (unknown origin) by FRET-based homogenous assay
# Aurora kinase B, sequence (Q96GD4 whole entry): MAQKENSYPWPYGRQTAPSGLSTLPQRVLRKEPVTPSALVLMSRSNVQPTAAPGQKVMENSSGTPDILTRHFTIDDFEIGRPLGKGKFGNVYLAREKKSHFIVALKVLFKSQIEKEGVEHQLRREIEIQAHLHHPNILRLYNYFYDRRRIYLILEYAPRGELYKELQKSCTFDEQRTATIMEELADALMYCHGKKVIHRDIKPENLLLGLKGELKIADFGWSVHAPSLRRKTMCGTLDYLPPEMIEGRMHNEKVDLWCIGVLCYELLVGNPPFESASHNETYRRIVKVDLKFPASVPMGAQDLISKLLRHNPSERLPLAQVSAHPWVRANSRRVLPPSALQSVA
# T2 sequence (P08684 whole entry): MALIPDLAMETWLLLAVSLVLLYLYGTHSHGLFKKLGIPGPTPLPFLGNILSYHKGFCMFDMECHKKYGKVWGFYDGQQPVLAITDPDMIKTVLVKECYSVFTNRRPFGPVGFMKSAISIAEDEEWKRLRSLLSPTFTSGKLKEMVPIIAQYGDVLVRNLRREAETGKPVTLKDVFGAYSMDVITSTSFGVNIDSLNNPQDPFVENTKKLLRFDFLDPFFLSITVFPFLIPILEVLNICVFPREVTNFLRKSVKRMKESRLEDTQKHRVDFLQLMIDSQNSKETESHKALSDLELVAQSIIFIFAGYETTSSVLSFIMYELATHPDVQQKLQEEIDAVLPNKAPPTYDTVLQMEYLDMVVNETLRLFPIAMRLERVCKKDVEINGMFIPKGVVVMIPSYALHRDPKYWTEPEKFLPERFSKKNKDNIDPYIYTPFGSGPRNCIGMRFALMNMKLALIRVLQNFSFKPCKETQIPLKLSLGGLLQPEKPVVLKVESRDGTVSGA
# Serine/threonine-protein kinase Chk2, sequence (O96017 whole entry): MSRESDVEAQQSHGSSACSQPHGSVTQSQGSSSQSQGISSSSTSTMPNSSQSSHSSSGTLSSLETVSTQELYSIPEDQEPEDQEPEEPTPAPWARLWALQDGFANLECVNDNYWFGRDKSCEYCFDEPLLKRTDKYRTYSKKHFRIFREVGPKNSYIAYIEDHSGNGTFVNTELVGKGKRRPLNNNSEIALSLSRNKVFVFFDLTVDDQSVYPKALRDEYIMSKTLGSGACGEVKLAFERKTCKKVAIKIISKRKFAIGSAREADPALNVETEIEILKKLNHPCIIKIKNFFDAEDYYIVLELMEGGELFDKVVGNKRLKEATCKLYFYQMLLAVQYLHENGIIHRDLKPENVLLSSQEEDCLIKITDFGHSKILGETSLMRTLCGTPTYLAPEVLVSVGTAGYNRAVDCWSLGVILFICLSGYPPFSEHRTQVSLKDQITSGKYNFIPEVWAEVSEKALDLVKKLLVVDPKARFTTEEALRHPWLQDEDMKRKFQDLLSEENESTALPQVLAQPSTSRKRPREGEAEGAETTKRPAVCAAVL
# Cytochrome P450 2C19, sequence (P33261 whole entry): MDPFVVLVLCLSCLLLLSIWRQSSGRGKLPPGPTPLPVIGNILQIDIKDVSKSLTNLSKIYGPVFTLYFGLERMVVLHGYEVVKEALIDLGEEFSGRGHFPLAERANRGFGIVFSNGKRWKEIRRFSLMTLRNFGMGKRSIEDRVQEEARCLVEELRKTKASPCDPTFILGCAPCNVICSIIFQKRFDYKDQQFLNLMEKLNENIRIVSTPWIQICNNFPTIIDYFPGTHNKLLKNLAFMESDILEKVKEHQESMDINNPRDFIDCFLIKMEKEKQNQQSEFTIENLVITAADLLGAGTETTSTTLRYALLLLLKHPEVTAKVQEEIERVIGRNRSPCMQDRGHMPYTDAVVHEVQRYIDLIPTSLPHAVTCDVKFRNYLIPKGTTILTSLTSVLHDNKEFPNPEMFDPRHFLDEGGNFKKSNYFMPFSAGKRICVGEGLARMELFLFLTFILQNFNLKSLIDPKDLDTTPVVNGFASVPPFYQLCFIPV
# Cytochrome P450 2D6, sequence (P10635 whole entry): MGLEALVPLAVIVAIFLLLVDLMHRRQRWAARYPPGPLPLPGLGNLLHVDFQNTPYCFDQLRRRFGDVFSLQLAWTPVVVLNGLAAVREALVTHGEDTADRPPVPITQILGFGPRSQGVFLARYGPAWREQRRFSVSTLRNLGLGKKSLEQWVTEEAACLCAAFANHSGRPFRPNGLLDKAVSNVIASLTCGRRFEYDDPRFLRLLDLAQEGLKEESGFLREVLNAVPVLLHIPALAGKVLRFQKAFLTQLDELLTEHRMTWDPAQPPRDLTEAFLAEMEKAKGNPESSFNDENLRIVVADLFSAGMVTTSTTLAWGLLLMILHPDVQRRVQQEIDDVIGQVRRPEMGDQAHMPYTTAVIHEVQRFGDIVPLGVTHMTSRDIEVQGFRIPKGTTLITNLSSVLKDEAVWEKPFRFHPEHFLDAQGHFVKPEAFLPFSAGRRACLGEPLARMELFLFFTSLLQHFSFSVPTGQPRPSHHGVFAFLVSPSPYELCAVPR
# Cytochrome P450 2C9, sequence (P11712 whole entry, the tested form may be a part): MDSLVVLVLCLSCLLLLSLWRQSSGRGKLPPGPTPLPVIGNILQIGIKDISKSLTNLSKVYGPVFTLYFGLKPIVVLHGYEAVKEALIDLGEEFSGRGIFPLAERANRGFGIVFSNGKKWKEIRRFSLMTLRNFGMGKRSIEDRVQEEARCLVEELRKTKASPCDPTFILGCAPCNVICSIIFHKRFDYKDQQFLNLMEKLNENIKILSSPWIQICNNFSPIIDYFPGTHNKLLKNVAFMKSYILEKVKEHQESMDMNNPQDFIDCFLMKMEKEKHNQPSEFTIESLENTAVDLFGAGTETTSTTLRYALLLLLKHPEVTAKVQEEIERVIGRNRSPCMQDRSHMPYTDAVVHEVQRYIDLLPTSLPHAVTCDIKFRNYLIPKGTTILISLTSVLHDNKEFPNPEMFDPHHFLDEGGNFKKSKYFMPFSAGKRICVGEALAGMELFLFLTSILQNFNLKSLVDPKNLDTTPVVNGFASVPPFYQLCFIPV
# Receptor-type tyrosine-protein kinase FLT3 (Homo sapiens), sequence (P36888 whole entry): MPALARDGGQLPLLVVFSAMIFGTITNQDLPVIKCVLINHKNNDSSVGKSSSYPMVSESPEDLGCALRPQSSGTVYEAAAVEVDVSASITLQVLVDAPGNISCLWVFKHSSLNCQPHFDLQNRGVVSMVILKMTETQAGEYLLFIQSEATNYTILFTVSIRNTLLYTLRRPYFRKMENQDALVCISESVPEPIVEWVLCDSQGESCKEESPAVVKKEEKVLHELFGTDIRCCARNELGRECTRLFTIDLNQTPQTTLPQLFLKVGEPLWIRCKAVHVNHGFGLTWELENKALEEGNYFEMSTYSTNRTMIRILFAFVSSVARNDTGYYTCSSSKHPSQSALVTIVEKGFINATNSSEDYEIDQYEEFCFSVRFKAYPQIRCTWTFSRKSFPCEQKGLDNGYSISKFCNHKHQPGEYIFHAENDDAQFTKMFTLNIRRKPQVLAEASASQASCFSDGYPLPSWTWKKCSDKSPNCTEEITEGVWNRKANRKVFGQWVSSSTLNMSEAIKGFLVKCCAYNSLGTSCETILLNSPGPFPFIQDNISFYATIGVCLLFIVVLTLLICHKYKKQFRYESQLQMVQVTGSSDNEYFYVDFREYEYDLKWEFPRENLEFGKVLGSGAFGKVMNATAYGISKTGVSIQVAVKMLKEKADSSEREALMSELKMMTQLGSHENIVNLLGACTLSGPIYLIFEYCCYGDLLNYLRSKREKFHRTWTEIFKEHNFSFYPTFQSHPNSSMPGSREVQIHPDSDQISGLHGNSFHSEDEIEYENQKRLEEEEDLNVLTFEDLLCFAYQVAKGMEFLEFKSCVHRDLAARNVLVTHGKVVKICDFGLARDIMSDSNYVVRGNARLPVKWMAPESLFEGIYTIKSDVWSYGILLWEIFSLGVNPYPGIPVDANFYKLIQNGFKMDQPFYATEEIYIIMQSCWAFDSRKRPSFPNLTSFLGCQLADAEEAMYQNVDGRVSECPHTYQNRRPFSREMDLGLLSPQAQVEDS
smiles,measurement,setting,value
O=c1[nH]cc(F)c(=O)[nH]1 [FLUOROURACIL],inhibition in vivo at 15 mg/kg,[1],46%
c1ccc(-c2[nH]nc3ccccc23)cc1,IC50,[2],12000 nM
same,Activity,[3],inactive
same,inhibition,[4],inactive
CCc1cccc(CC)c1NC(=O)Nc1ccc2[nH]nc(-c3cccc(S(N)(=O)=O)c3)c2c1,IC50,Cytochrome P450 3A4 [5],1000 nM
same,IC50,Cytochrome P450 1A2,> 10000 nM
same,IC50,Cytochrome P450 2C19,> 1000 nM
same,GI50,[6],> 50000 nM
same,IC50,[7],410 nM
same,IC50,Cytochrome P450 2D6,> 10000 nM
same,IC50,Cytochrome P450 2C9,1700 nM
same,IC50,[8],130 nM
same,solubility,[9],< 0.1 µg/mL
same,Papp,[10],< 21 ×10⁻⁶ cm/s
same,IC50,Cytochrome P450 3A4 [11],10000 nM
same,IC50,[12],3.5 nM
same,IC50,Aurora kinase B,2400 nM
NS(=O)(=O)c1cccc(-c2n[nH]c3ccc(C(=O)N[C@H]4CCc5ccccc54)cc23)c1,Activity,[3],inactive

# Reference: ChEMBL document CHEMBL3352261, “Discovery of inhibitors of the mitotic kinase TTK based on N-(3-(3-sulfamoylphenyl)-1H-indazol-5-yl)-acetamides and carboxamides” (Bioorg Med Chem, 2014)
